Data published in publication PMC3706105 (Breast cancer research and treatment, 2012).
Each block holds one compound with its values, some of them ahead of it.

Tests used:
ATF2 = experiment: Immunoblot pATF2; format: cell-based, human
Summary of the method: (§1)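 MDA-MB-231 cells treated with test compound, e.g. 10 ppm for 1–24 h. For P38 inhibition, cells were pretreated 1 h with SB203580, then co-treated 4 h. Lysed in Tris pH 7.5/NP-40/SDS/deoxycholate buffer with phosphatase and protease inhibitors. 20–50 μg protein resolved by 10 or 12% SDS-PAGE, wet-transferred and blocked in 5% BSA/TBS-Tween. Phospho-specific primaries at 1:1000, HRP secondaries at 1:5,000, chemiluminescent detection; band densitometry.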

MAPKAPK = experiment: Immunoblot pT334 MAPKAPK; format: cell-based, human; settings: MDA-MB-231, SB203580 exposure
Summary of the method: as §1

MCF-7 mammospheres [1] = experiment: Mammosphere formation; format: cell-based, human; settings: MCF-7 primary mammospheres
Summary of the method: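 MCF-7 cells trypsinised (0.05% trypsin/EDTA), PBS-washed twice and sieved to single cells. Diluted to 10,000 cells/mL in serum-free phenol-red-free MEBM with 5 μg/ml insulin, 20 ng/ml EGF, 20 ng/ml bFGF, 1× B27 and 0.5 μg/ml hydrocortisone, and plated on ultralow-attachment 96-well plates. Next day, test compound (ppm) or 0.6% acetone final vehicle added; medium replenished every 3–4 days. Spheres over size threshold counted per well at 5×; triplicate wells ± SD, paired t-test.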

MDA-MB-436 [2] = experiment: Crystal violet growth assay; format: cell-based, human
Summary of the method: (§2)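 Cell seeding in 96-well plates was 1500 cells/well (MDA-MB-231, MDA-MB-436, BJ fibroblasts) or 4000 (MCF-7). Next day, phenol-free DMEM with 10% charcoal-stripped FBS plus test compound at 0.5–10 ppm (1.65–33 μM) or acetone vehicle, for up to 10 days. Plates were fixed and stained 15 min with 0.5% crystal violet/25% methanol, washed, dried, and dye eluted in 0.1 M sodium citrate; absorbance 560 nm, % of vehicle, triplicates ± SD. Day-7 IC50 by linear-regression interpolation.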

MDA-MB-231 [3] = experiment: Crystal violet growth assay; format: cell-based, human
Summary of the method: as §2

MCF-7 [4] = experiment: Crystal violet growth assay; format: cell-based, human
Summary of the method: as §2

MCF-7 [5] = experiment: Cell cycle analysis; format: cell-based, human; settings: MCF-7, 10ppm, 48 hours
ALDH1 = experiment: Aldefluor ALDH1 activity in mammospheres; format: cell-based, human; settings: MCF-7 primary mammospheres grown with GR-24; vehicle 6%
BJ fibroblasts = experiment: Crystal violet growth assay; format: cell-based; settings: 0.5 to 10ppm, up to 10 days
Summary of the method: as §2

MCF10A [6] = experiment: Cell cycle analysis; format: cell-based; settings: 0.5-10ppm, 48 hours
MDA-MB-231 mammospheres = experiment: Mammosphere formation; format: cell-based, human
Summary of the method: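 Single-cell MDA-MB-231 suspensions grown as mammospheres in serum-free phenol-red-free CnT-27 medium with growth additives on ultralow-attachment 96-well plates. Next day, test compound (ppm) or vehicle (0.6% acetone final) added; medium replenished every 3–4 days. Mammospheres above size threshold counted per well; triplicate wells, mean ± SD, two-tailed paired t-test versus vehicle.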

[7] = tested on: MCF-7 secondary mammospheres; experiment: XTT viability assay on mammospheres; format: cell-based, human; settings: 5 days
MDA-MB-231 [8] = experiment: Cell cycle analysis; format: cell-based, human; settings: 48 hours
MDA-MB-436 [9] = experiment: Cell cycle analysis; format: cell-based, human; settings: MDA-MB-436, 10ppm, 48 hours
MCF10A [10] = experiment: XTT viability assay; format: cell-based
MDA-MB-436 [11] = experiment: XTT viability assay; format: cell-based, human; settings: MDA-MB-436, XTT
Summary of the method: (§3)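 Seeding in normal growth medium in 96-well plates: 1500 cells/well for MCF10A, MDA-MB-231 and MDA-MB-436, 4000 for MCF-7. Next day, phenol-free DMEM with 10% charcoal-stripped FBS containing final concentrations of test compound or acetone vehicle, the vehicle matched to the highest dose only. After 3 days, XTT reagent 2–3 h at 37 °C. Absorbance at 450 nm minus 750 nm reference and medium blank, expressed as % of control; IC50 interpolated from sigmoidal dose–response curves.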

P38 MAPK = experiment: Immunoblot pP38; format: cell-based, human; settings: densitometry of immunoblot
Summary of the method: as §1

MCF-7 mammospheres [12] = experiment: Integrity of mature primary mammospheres; format: cell-based, human; settings: mature MCF-7 mammospheres; for mammosphere numbers (≥100μM), percentage of vehicle treated control: 5 days of treatment, vehicle control 86.7±6.8
MDA-MB-231 [13] = experiment: XTT viability assay; format: cell-based, human; settings: MDA-MB-231, XTT
Summary of the method: as §3

BJ fibroblast = experiment: Cell cycle analysis; format: cell-based; settings: 5 ppm, 48 hours
MCF-7 [14] = experiment: XTT viability assay; format: cell-based, human; settings: MCF-7, XTT
Summary of the method: as §3

MDA-MB-231 cells [15] = experiment: XTT viability after timed SL exposure and removal; format: cell-based, human; settings: MDA-MB-231, 5ppm and 10ppm, XTT at 24 hours
Summary of the method: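 MDA-MB-231 cells exposed to test compound at 5 or 10 ppm for 2, 4 or 24 h. Medium was then removed, cells washed, and growth medium without compound added. XTT viability read 24 h after treatment start, as % of vehicle controls, mean ± SD; two-tailed paired Student's t-test against vehicle.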

MDA-MB-231 cells [16] = experiment: Hoechst33342 nuclear staining; format: cell-based, human; settings: MDA-MB-231, 5-10 ppm, 24 hours, Hoechst staining
T47D = experiment: XTT viability assay; format: cell-based, human

SMILES: C[S+]([O-])c1ccc(-c2nc(-c3ccncc3)c(-c3ccc(F)cc3)[nH]2)cc1 (stereo not drawn) [SB203580, reference compound]
inhibition of ATF2 phosphorylation following SL treatment (ATF2; MDA-MB-231, 20 μM to 40 μM): did not inhibit ATF2 phosphorylation
pT334 MAPKAPK phosphorylation (MAPKAPK): decreased in a dose dependent manner

IC50 of long-term proliferation (MDA-MB-436 [2]; MDA-MB-436, 7 days): 5.2 ppm
IC50 (MDA-MB-436 [2]; read-out: IC50 of long-term proliferation, MDA-MB-436, 7 days): 17.2 µM
IC50 of long-term proliferation (MDA-MB-231 [3]; MDA-MB-231, 7 days): 5.7 ppm
IC50 (MDA-MB-231 [3]; read-out: IC50 of long-term proliferation, MDA-MB-231, 7 days): 18.8 µM
IC50 of long-term proliferation (MCF-7 [4]; MCF-7, 7 days): 5.7 ppm
IC50 (MCF-7 [4]; read-out: IC50 of long-term proliferation, MCF-7, 7 days): 18.8 µM
SMILES: CC1=C[C@H](O/C=C2/C(=O)O[C@@H]3c4ccccc4C[C@H]23)OC1=O [GR-24]
mammosphere growth (MCF-7 mammospheres [1]; 0.5ppm): inhibited to a lesser degree
mammosphere formation (MCF-7 mammospheres [1]; 1ppm): severely attenuated
mammosphere formation (MCF-7 mammospheres [1]; 2.5 –5ppm): completely inhibited
change in subG1 fraction (MCF-7 [5]): no change
ALDH activity (percentage of ALDH positive cells) (ALDH1): 2%
growth compared to vehicle (BJ fibroblasts): no significant reduction in growth
change in cell cycle distribution (MCF10A [6]): no change
mammosphere growth (MDA-MB-231 mammospheres; 2.5ppm): severely attenuated
mammosphere formation (MDA-MB-231 mammospheres; 5ppm): completely blocked
mammosphere viability (% of vehicle control) ([7]; 2.5ppm): 68.6%±12.4
reduction of mammosphere viability ([7]; 5ppm): approximately 80%
mammosphere viability (% of vehicle control) ([7]; 5ppm, control 98.4%± 3.4): 16.4%± 4.6
increase in sub-G1/apoptotic fraction compared to vehicle (MDA-MB-231 [8]; MDA-MB-231, 10ppm): 4.6 fold
increase in sub-G1/apoptotic fraction compared to vehicle (MDA-MB-436 [9]): 3.4 fold

IC50 (ppm) at 72hours (MDA-MB-436 [11]): 5.9 ppm
IC50 (ppm) at 72hours (MDA-MB-231 [13]): 2.9 ppm
IC50 (ppm) at 72hours (MCF-7 [14]): 8.1 ppm
IC50 (ppm) at 72hours (T47D): 8.6 ppm
SMILES: CC1=CC(O/C=C2/C(=O)c3c(c4cc(-c5scc6c5OCCO6)ccc4n3C)C2C)OC1=O (stereo not drawn) [ST362]
mammosphere formation (MCF-7 mammospheres [1]; 1ppm): significantly inhibited mammosphere formation
mammosphere growth (MCF-7 mammospheres [1]; 2.5ppm, 7 days): able to block mammosphere growth
IC50 (ppm) at 72hours (MCF10A [10]): >15 ppm
reduction in viability (MCF10A [10]; between day 10 and 14 (so in the source)): 20%
phosphorylation of ATF2 (ATF2; MDA-MB-231, immunoblot, SL treatment 4-8 hours): induced
increase in pP38 levels compared to vehicle (P38 MAPK; MDA-MB-231, 4 hours): 5 fold
increase in pP38 levels compared to vehicle (P38 MAPK; MDA-MB-231, 8 hours): 13 fold
mammosphere numbers (≥100μM), percentage of vehicle treated control (MCF-7 mammospheres [12]; 2.5ppm): 6±1.7%
mammosphere morphology (MCF-7 mammospheres [12]; 5 and 2.5ppm, after 48 hours): looser morphology and appeared to be dissociating
mammosphere numbers (≥100μM), percentage of vehicle treated control (MCF-7 mammospheres [12]; 5ppm): 8.3±3.5%
SubG1/poptosis (BJ fibroblast; vehicle 0.21): 0.72
Cell Cycle Distribution (%) S (BJ fibroblast; vehicle 2.510): 1.580%
Cell Cycle Distribution (%) G2 (BJ fibroblast; vehicle 10.17): 12.86%
Cell Cycle Distribution (%) G1 (BJ fibroblast; vehicle 84.25): 83.42%
SubG1/poptosis (MDA-MB-231 [8]; MDA-MB-231, 5 ppm, vehicle 0.41): 4.17
Cell Cycle Distribution (%) S (MDA-MB-231 [8]; MDA-MB-231, 5 ppm, vehicle 13.02): 11.90%
Cell Cycle Distribution (%) G2 (MDA-MB-231 [8]; MDA-MB-231, 5 ppm, vehicle 24.08): 37.93%
Cell Cycle Distribution (%) G1 (MDA-MB-231 [8]; MDA-MB-231, 5 ppm, vehicle 60.43): 42.17%
cell viability after 2 hours exposure (MDA-MB-231 cells [15]; SL removed): No changes in cell viability
cell viability after 4 hours exposure (MDA-MB-231 cells [15]; SL removed, p<0.01): significant decrease in viability
cell viability after continual exposure (24h) compared to 4 hours exposure (MDA-MB-231 cells [15]; p<0.001): greater reduction in cell viability
nuclear changes indicative of apoptosis (MDA-MB-231 cells [16]): increased nuclear condensation and fragmentation
